Results as given in ChEMBL document CHEMBL3758101, “Synthesis and biological evaluation of fluorinated 1,5-diarylpyrrole-3-alkoxyethyl ether derivatives as selective COX-2 inhibitors endowed with anti-inflammatory activity” (Eur J Med Chem, 2016).
Calls of active or inactive are those of the source. The calls are words filed in the database; no cut-off is given here.

Columns and labels:
HaCaT [1] = assay: Antiproliferative activity against human HaCaT cells at 10 uM after 24 hrs by BrdU incorporation assay; format: functional, cell-based
Summary of the method: (§1)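 HaCaT human keratinocytes were grown in high-glucose DMEM with 10% FBS and 2 mM L-glutamine at 37 °C and 5% CO2 to 80% confluency. Cells were treated 24 h with compound at 1, 10 or 50 µM (final DMSO ≤0.1%). Proliferation was read by BrdU incorporation as % of DMSO control; three experiments.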

Mus musculus = organism: Mus musculus; assay: Selectivity ratio of IC50 for mouse COX-1 to IC50 for mouse COX-2
Summary of the method: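 In J774 cells, the ratio was taken as COX-1 IC50 over COX-2 IC50. COX-1 activity: 15 min compound pretreatment, then 30 min with 15 µM arachidonic acid. COX-2 activity: 24 h LPS (10 µg/mL) induction with compound. PGE2 was measured by RIA in both; IC50 values came from sigmoidal fits of three experiments.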

HaCaT [2] = assay: Antiproliferative activity against human HaCaT cells at 50 uM after 24 hrs by BrdU incorporation assay; format: functional, cell-based; summary of the method: as §1
[3] = target: T1, Prostaglandin G/H synthase 1 (Mus musculus, UniProt P22437); assay: Inhibition of COX-1 in mouse J774 cells assessed as reduction in PGE2 level using arachidonic acid as substrate preincubated for 15 mins followed by incubation with arachidonic acid for 30 mins by radio immunoassay; format: cell-based
T1 sequence (P22437 whole entry): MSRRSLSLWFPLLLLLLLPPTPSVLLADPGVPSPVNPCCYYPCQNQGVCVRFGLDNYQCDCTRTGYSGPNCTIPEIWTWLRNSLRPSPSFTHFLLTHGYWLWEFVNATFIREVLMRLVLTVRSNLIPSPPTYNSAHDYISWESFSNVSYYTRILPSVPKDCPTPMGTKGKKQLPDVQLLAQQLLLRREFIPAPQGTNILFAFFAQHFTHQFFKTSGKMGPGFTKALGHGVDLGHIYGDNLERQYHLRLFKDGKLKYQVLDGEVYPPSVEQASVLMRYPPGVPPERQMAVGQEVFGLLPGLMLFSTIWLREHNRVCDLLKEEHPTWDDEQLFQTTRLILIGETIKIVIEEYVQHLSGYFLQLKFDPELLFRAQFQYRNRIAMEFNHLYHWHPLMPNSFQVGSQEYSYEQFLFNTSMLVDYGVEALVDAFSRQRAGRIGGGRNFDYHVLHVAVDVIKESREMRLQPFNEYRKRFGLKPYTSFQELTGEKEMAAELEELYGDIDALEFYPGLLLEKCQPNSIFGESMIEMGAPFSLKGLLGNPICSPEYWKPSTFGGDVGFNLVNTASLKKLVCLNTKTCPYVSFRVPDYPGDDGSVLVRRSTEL
Summary of the method: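 Murine J774 macrophages (2.5 × 10^5 cells/mL) were adhered 2 h at 37 °C and given fresh medium. Cells were pretreated with compound at 100 µM for 15 min, then incubated 30 min at 37 °C with 15 µM arachidonic acid. Supernatant PGE2 was measured by RIA as % inhibition versus control; triplicate wells, three experiments, IC50 from a sigmoidal variable-slope fit.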

HaCaT [4] = assay: Antiproliferative activity against human HaCaT cells at 1 uM after 24 hrs by BrdU incorporation assay; format: functional, cell-based; summary of the method: as §1
[5] = target: T2, Prostaglandin G/H synthase 2 (Mus musculus, UniProt Q05769); assay: Inhibition of COX-2 in mouse J774 cells assessed as reduction in LPS-induced PGE2 level incubated for 24 hrs by radio immunoassay; format: cell-based
T2 sequence (Q05769 whole entry): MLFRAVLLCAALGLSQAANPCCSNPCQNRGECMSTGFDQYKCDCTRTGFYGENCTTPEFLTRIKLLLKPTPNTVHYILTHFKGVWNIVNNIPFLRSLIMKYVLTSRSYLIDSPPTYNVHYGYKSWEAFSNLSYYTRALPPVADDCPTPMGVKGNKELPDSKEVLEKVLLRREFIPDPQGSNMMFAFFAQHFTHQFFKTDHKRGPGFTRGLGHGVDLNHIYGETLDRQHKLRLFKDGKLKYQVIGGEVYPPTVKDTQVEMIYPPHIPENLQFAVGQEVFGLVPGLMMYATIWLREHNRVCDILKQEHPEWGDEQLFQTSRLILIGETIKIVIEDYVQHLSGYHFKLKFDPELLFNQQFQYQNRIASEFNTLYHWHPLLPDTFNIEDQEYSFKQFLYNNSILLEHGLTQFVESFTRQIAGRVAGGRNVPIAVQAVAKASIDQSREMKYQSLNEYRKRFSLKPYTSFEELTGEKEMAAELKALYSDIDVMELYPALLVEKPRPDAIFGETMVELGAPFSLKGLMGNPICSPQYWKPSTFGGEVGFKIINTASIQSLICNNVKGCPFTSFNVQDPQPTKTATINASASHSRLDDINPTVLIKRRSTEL
Summary of the method: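 Murine J774 macrophages were stimulated for 24 h with E. coli LPS (10 µg/mL) to induce COX-2, with or without compound (0.001–10 µM). Supernatant PGE2 was measured by RIA as % inhibition of production versus control; triplicate wells, mean of three experiments, IC50 from a sigmoidal variable-slope fit.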

HaCaT [6] = assay: Cytotoxicity against human HaCaT cells at 1 to 50 uM after 24 hrs by LDH release assay; format: cell-based
Summary of the method: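 HaCaT cells were grown in high-glucose DMEM with 10% FBS to 80% confluency. They were exposed 24 h to compound at 1–50 µM (final DMSO ≤0.1%). LDH release was expressed as a percentage of Triton X-100 lysis (100%); mean of three experiments.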

HaCaT [7] = assay: Antiproliferative activity against human HaCaT cells after 24 hrs by BrdU incorporation assay; format: functional, cell-based; summary of the method: as §1

| Compound | Ratio IC50 (Mus musculus) | IC50 [3] | IC50 [5] | Activity (HaCaT [1]) | Activity (HaCaT [2]) | Activity (HaCaT [4]) | Activity (HaCaT [6]) | Activity (HaCaT [7]) |
| --- | --- | --- | --- | --- | --- | --- | --- | --- |
| CCCOCCc1cc(-c2ccc(S(C)(=O)=O)cc2)n(-c2cccc(F)c2)c1C | > 7690 | > 100000 nM | 13 nM | inactive | inactive | inactive | Non-toxic | inactive |
| Cc1c(CCOCCCF)cc(-c2ccc(S(C)(=O)=O)cc2)n1-c1cccc(F)c1 | > 2860 | > 100000 nM | 135 nM | inactive | inactive | inactive | Non-toxic | inactive |
| CCCOCCc1cc(-c2ccc(S(C)(=O)=O)cc2)n(-c2ccc(F)c(F)c2)c1C | > 5560 | > 100000 nM | 18 nM | Active | Active | inactive | Non-toxic | Dose-dependent effect |
| Cc1c(CCOCCCF)cc(-c2ccc(S(C)(=O)=O)cc2)n1-c1ccc(F)c(F)c1 | > 5260 | > 100000 nM | 19 nM | Active | Active | inactive | Non-toxic | Dose-dependent effect |
| Cc1c(CCOCCF)cc(-c2ccc(S(C)(=O)=O)cc2)n1-c1ccc(F)cc1 | > 7690 | > 100000 nM | 13 nM | Active | Active | inactive | Non-toxic | Dose-dependent effect |

Further lines, with some results ahead:

| Ratio IC50 (Mus musculus) | IC50 [3] | IC50 [5] | Compound | Activity (HaCaT [1]) | Activity (HaCaT [2]) | Activity (HaCaT [4]) | Activity (HaCaT [6]) | Activity (HaCaT [7]) |
| --- | --- | --- | --- | --- | --- | --- | --- | --- |
| > 714 | > 100000 nM | 140 nM | Cc1c(CCOCCF)cc(-c2ccc(S(C)(=O)=O)cc2)n1-c1cccc(F)c1 | Active | Active | inactive | Non-toxic | Dose-dependent effect |
| > 3450 | > 100000 nM | 29 nM | Cc1c(CCOCCF)cc(-c2ccc(S(C)(=O)=O)cc2)n1-c1ccc(F)c(F)c1 | Active | Active | inactive | Non-toxic | Dose-dependent effect |
